Published values pooled from the literature.
Protocols differ between the studies behind these lines.
Target: Mu-type opioid receptor (OPRM1, Homo sapiens, UniProt P35372)

| Structure (SMILES) | read-out | technique | notes | measurement | result |
| --- | --- | --- | --- | --- | --- |
| COc1ncccc1-c1cnn2ccc(N3CCN(C(=O)OC(C)C)CC3)nc12 | cell-free assay | – | – | IC50 | > 30000 nM |
| Cc1cccc(C)c1-c1cnc2c(c1)C[C@@]1(OCCCc3ccccc3)[C@H]3Cc4ccc(O)c5c4[C@@]1(CCN3CC1CC1)[C@H]2O5 | cell-free assay | – | – | Ki | ~200 nM |
| CC(CCc1ccc(O)cc1)NCCc1ccc(O)c(O)c1 (stereo not drawn) | ligand displacement | radioligand | – | IC50 | 1660 nM |
| COc1ccc2c(c1)[C@]13CCCC[C@@H]1[C@H](C2)N(C)CC3 | ligand displacement | radioligand | – | IC50 | 1700 nM |
| CN[C@]1(c2ccccc2Cl)CCCCC1=O | ligand displacement | radioligand | – | Ki | 3000 nM |
| Cc1ccc(CNC(=O)CNC(=O)[C@@H]2Cc3ccccc3CN2C(=O)[C@@H](N)Cc2c(C)cc(O)cc2C)cc1 | ligand displacement | radioligand | cell membranes | Ki | 3.7 nM |
| CC(Cc1ccccc1)NCCC(c1ccccc1)c1ccccc1 (stereo not drawn) | ligand displacement | radioligand | – | IC50 | 1800 nM |
| Cc1cc(O)cc(C)c1C[C@H](N)C(=O)N1Cc2ccccc2C[C@H]1C(=O)NCC(=O)NCc1ccc(Cl)cc1 | ligand displacement | radioligand | cell membranes | Ki | 2.9 nM |
| CCCO[C@@]12Cc3cc(-c4ccccc4)cnc3[C@@H]3Oc4c(O)ccc5c4[C@@]31CCN(CC1CC1)[C@@H]2C5 | cell-free assay | – | – | Ki | 499 nM |
| CCCCCCCCC[C@@H]1CC(=O)NCC(=O)N[C@H](Cc2ccc(O)cc2)C(=O)NCC(=O)N[C@@H](Cc2ccccc2)C(=O)O1 | ligand displacement | radioligand | – | Ki | 6400 nM |
| CC(NCCc1ccc(O)cc1)C(O)c1ccc(O)cc1 (stereo not drawn) | ligand displacement | radioligand | – | IC50 | 9180 nM |
| Cc1cc(O)cc(C)c1C[C@H](N)C(=O)N1Cc2ccccc2C[C@H]1C(=O)NCC(=O)NCc1ccc([N+](=O)[O-])cc1 | ligand displacement | radioligand | cell membranes | Ki | 4.5 nM |
